The text below walks through data of PubChem BioAssay AID623984 (Vanderbilt High Throughput Screening Facility, 2012).

Activity calls are given as the source filed them. How the calls were made is not given here.

The target of the assay is Inward rectifier potassium channel 2 (Homo sapiens) (UniProt P63252). In words: KCNJ2 inward rectifier thallium flux activity – cell-based, human, concentration-response, selectivity assay for GIRK activator project, dose response (AID 623984). To be noted: T-REx-293 hKir2.1, thallium flux FluoZin-2; series mostly up to 100 µM. The method, boiled down: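 Material – hKir2.1 T-REx-293 cells, tetracycline-induced · Reagent – bicarbonate thallium stimulus (Tl2SO4, NaHCO3, pH 7.4) plus EC20 glutamate · Dosing – compound addition solution containing 0.2% DMSO · Incubation – compound exposure 4 min before thallium stimulus · Technique – thallium flux fluorescence, FluoZin-2 AM dye, sampled at 1 Hz · Controls – vehicle wells as reference, uninduced wells as background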
Sequence of Inward rectifier potassium channel 2 (Homo sapiens) (P63252 whole entry, looked up): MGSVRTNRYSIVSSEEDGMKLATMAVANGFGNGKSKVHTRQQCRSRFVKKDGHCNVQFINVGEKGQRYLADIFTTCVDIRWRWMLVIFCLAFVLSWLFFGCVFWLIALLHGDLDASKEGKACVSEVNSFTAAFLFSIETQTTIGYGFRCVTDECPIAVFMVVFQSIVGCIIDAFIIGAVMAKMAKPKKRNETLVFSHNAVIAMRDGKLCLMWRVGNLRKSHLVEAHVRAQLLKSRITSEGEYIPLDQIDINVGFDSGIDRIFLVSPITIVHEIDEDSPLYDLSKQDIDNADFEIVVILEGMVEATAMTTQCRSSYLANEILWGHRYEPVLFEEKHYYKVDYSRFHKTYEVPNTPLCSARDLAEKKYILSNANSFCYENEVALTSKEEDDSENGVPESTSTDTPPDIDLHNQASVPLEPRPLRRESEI

As for `Cc1cc(NC(=O)Nc2ccc(F)c(F)c2)n(-c2ccccc2)n1`, the molecule was classed as inactive.
